The whole screen tested about 310,000 compounds, of which about 1,100 (0.35%) were called active. This is one part of a sample in which actives are shown more often than they occur.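 Rule for the calls: active = fluorescence ratio B-score, a plate-corrected score, at least three library SD, with initial intensity B-score within 5 SD; inactive = the rest.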
The compounds below were run against Potassium voltage-gated channel subfamily KQT member 1 (Homo sapiens) (UniProt P51787) (assay: potentiators or activators of KCNQ1 channel, primary screen, cell-based, thallium flux, high-throughput (AID 2648)). Conditions: CHO-K1 KCNQ1, thallium flux FluxOR fluorescence, at 10 µM; hits give high values.
How it was run: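 Material: CHO-K1 cells stably expressing KCNQ1. Medium: assay buffer for compound exposure, DMSO matched across wells. Reagent: K+/Tl+ depolarizing stimulus. Compound dosing: single-concentration screen. Times: 37 °C overnight plating, 90-min dark dye load, 20-min compound pretreatment. Technique: FluxOR Tl+ flux fluorescence.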

Chain of Potassium voltage-gated channel subfamily KQT member 1 (Homo sapiens) (P51787 whole entry, looked up): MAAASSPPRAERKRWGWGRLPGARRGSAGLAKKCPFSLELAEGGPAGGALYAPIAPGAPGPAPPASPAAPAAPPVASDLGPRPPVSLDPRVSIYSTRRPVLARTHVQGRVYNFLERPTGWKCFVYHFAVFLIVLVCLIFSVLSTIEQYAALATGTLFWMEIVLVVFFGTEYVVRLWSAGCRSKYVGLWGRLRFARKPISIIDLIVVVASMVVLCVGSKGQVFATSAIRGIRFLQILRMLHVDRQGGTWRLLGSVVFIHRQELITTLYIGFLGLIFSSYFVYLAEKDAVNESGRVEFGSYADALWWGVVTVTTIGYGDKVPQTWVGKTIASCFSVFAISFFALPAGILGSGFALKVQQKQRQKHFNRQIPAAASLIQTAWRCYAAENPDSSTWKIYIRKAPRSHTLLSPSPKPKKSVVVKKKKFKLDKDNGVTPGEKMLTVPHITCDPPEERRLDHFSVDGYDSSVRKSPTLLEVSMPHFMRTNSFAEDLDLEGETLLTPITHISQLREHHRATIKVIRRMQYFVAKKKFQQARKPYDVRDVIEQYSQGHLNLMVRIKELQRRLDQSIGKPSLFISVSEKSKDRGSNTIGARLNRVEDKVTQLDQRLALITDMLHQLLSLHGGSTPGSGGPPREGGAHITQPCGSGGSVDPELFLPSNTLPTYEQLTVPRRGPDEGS

SMILES | B-score
Cc1ccc2c(c1)C1CN(C)CCC1N2C(=O)Cn1nnc(-c2ccccc2F)n1 (stereo not given) | inactive
CCN(CC)C(=O)c1ccc(NC(=O)c2sccc2-c2ccccc2)cc1 | inactive
CC(Cc1ccccc1)NC=O (stereo not given) | inactive
COc1cc(-n2c(=S)[nH]c3ccc(C)cc3c2=O)c(Cl)cc1Cl | 8 (active)
C/C=C/CC1(CC)C(=O)NC(=S)NC1=O | inactive

— PubChem BioAssay AID2648 (Johns Hopkins Ion Channel Center, 2010)
